# Experimental data of several laboratories.
# Lines come from different studies, so protocols differ.
# Target: Glycogen synthase kinase-3 alpha (GSK3A, Homo sapiens, UniProt P49840)
Compound,effect on,technique,tested at,remaining binding [%]
Cc1nc(C2CCN(C(=O)c3ccc(OC(F)(F)F)cc3N)CC2)c2ncc(N3CCN(C)CC3)cc2n1,cell-free assay,competition with immobilised ligand,1 µM,85
C[C@@H](c1ccc(-n2cnc3c(N)ncnc32)cc1)N1CCc2nn(C)c(Cc3ccccc3)c2C1=O,binding,competition with immobilised ligand,0.1 µM,72
C[C@H]1CCN(c2nccc(-c3cnn4ncccc34)n2)C1,binding,,1 µM,85
COc1ncc2cc3ccccc3nc2c1C#N,cell-free assay,competition with immobilised ligand,5 µM,94
CC1CCCN1c1nccc(-c2cnn3ncccc23)n1 (stereo not drawn),binding,,1 µM,94
CN1CCN(c2cnc3c(C4CCN(C(=O)c5ccc(OC(F)(F)F)cc5N)CC4)ncnc3c2)CC1,cell-free assay,competition with immobilised ligand,1 µM,100
N[C@H]1CCN(c2nccc(-c3cnn4ncccc34)n2)C1,binding,,1 µM,86
O=C(NCC1CCOCC1)c1n[nH]cc1NC(=O)c1c(F)cccc1F,binding,competition with immobilised ligand,1 µM,0
CN(CCCC(F)(F)F)c1nccc(-c2cnn3ncccc23)n1,binding,,1 µM,100
O=C(c1ccc(Nc2nccc(-c3cc4ccccc4s3)n2)cc1)N1CCC(N2CCCC2)CC1,binding,competition with immobilised ligand,1 µM,82
Nc1ncc2c(n1)-c1c([nH]c3ccc(C#CC4CC4)cc13)CCCC2,binding,competition with immobilised ligand,1 µM,57
COc1cnc(Nc2cccc(S(N)(=O)=O)c2)nc1N1CCN(c2ccccc2)C(=O)C1,binding,competition with immobilised ligand,1 µM,90
Cc1cnn2ncc(-c3ccnc(N(C)C)n3)c2c1,binding,,1 µM,96
C[C@H](NC(=O)c1cnc2n1[C@](C)(Cc1ccc(C#N)cc1)C(=O)N2c1cc(Cl)c(F)c(Cl)c1)C(=O)NC1(c2ccccn2)CC1,cell-free assay,competition with immobilised ligand,1 µM,100
c1cnn2ncc(-c3ccnc(N4CCC45COC5)n3)c2c1,binding,,1 µM,100
O=C(NCc1ncc(C(F)(F)F)cc1Cl)c1ccc2c(c1)C1(CCS(=O)(=O)CC1)[C@H](C1CC1)N2S(=O)(=O)c1ccc(F)cc1,cell-free assay,competition with immobilised ligand,1 µM,100
FC(F)(F)Oc1cccc(-c2cnc3ccc(-c4ccncc4)nn23)c1,cell-free assay,competition with immobilised ligand,5 µM,44
O=C(NCCCN1CCOCC1)c1ccc(Nc2ncc(Cl)c(-c3ccc(Cl)s3)n2)cc1,binding,competition with immobilised ligand,1 µM,43
O=C(NC[C@@H]1[C@H]2CN(C(=O)OCc3cc(C(F)(F)F)cc(C(F)(F)F)c3)C[C@@H]12)c1ccc2[nH]nnc2c1,cell-free assay,competition with immobilised ligand,1 µM,99
O=C(c1ccc(Nc2ncc(Cl)c(-c3ccc(Cl)s3)n2)cc1)N1CCC(N2CCCC2)CC1,binding,competition with immobilised ligand,1 µM,22
CC(C)(O)c1cncc(-c2nc3ccc(F)cc3n2C2CC2)c1,cell-free assay,competition with immobilised ligand,1 µM,100
